Experimental data reported in ChEMBL document CHEMBL1150283, “Synthesis, cytostatic and anti-HIV evaluations of the new unsaturated acyclic C-5 pyrimidine nucleoside analogues” (Bioorg Med Chem, 2008).

Columns and labels:
HepG2 = test: Antiproliferative activity against human HepG2 cells after 3 days by MTT assay; type: functional, cell-based; conditions: HepG2, 72 h
Method in brief: (§1)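 Monolayers grown in DMEM with 10% FBS, 2 mM L-glutamine, penicillin/streptomycin at 37 °C, 5% CO2. Seeded at 1 × 10⁴ to 3 × 10⁴ cells/mL, then exposed 72 h to five 10-fold dilutions (10⁻⁸ to 10⁻⁴ M) from 0.04 M DMSO stocks, with a solvent control. MTT added for 4 h, formazan dissolved in DMSO, A570 read. Percentage growth taken against time-zero and untreated OD. Quadruplicates in three experiments; IC50 by linear regression.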

CCRF-CEM = test: Antiproliferative activity against human CEM cells after 3 days by MTT assay; type: functional, cell-based; conditions: 72 h
HeLa = test: Antiproliferative activity against human HeLa cells after 3 days by MTT assay; type: functional, cell-based; conditions: 72 h; method in brief: as §1
MIA PaCa-2 = test: Antiproliferative activity against human MiaPaCa2 cells after 3 days by MTT assay; type: functional, cell-based; conditions: MIA PaCa-2, 72 h; method in brief: as §1
SW-620 = test: Antiproliferative activity against human SW620 cells after 3 days by MTT assay; type: functional, cell-based; conditions: SW-620, 72 h; method in brief: as §1
[1] = Cytotoxicity against human WI38 cells after 3 days by MTT assay; type: cell-based; conditions: WI-38, 72 h; method in brief: as §1
[2] = system: Human immunodeficiency virus 1; test: Antiviral activity against HIV1 assessed as inhibition of virus-induced cytopathogenicity in CEM cells; type: functional, organism-based; conditions: Human immunodeficiency virus 1, CCRF-CEM
Method in brief: (§2)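 CEM cell cultures infected with HIV-1 or HIV-2. Virus-induced cytopathicity scored as syncytia formation.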

L1210 = test: Antiproliferative activity against mouse L1210 cells after 2 days by MTT assay; type: functional, cell-based; conditions: L1210, 48 h
[3] = Antiproliferative activity against human Molt4/C8 cells after 3 days by MTT assay; type: functional, cell-based; conditions: MOLT-4, 72 h
[4] = system: Human immunodeficiency virus 2; test: Antiviral activity against HIV2 assessed as inhibition of virus-induced cytopathogenicity in CEM cells; type: functional, organism-based; conditions: Human immunodeficiency virus 2, CCRF-CEM; method in brief: as §2
MCF7 = test: Antiproliferative activity against human MCF7 cells after 3 days by MTT assay; type: functional, cell-based; conditions: MCF7, 72 h; method in brief: as §1
Influenza A virus H3N2 = test: Antiviral activity against influenza A virus H3N2 assessed as inhibition of virus-induced cytopathogenicity in MDCK cells; type: functional, organism-based
Method in brief: (§3)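 Cytopathicity-reduction assay: Coxsackie B4 virus in HeLa cell cultures; influenza A (H3N2) in MDCK cell cultures. Virus-induced cytopathicity is scored at the time point when untreated virus-exposed cultures reach full cytopathic effect.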

Human alphaherpesvirus 3 = test: Antiviral activity against Varicella-Zoster virus assessed as inhibition of virus-induced cytopathogenicity in HEL cells; type: functional, organism-based; conditions: Human alphaherpesvirus 3, HEL
Coxsackievirus B4 = test: Antiviral activity against Coxsackie B4 virus assessed as inhibition of virus-induced cytopathogenicity in HeLa cells; type: functional, organism-based; conditions: Enterovirus B; method in brief: as §3

SMILES | IC50 (HepG2) [µM] | IC50 (CCRF-CEM) [µM] | IC50 (HeLa) [µM] | IC50 (MIA PaCa-2) [µM] | IC50 (SW-620) [µM] | IC50 [1] [µM] | EC50 [2] [µM] | IC50 (L1210) [µM] | IC50 [3] [µM] | EC50 [4] [µM] | IC50 (MCF7) [µM] | EC50 (Influenza A virus H3N2) [µM] | EC50 (Human alphaherpesvirus 3) [µM] | EC50 (Coxsackievirus B4) [µM]
CCCCC#Cc1cn(C/C=C\CN2C(=O)c3ccccc3C2=O)c(=O)[nH]c1=O | 17 | 100 | 33 | > 100 | 82 | 28 | ≥ 50 | 109 | 41 | ≥ 50 | 45 | – | – | –
CCCCc1ccc(C#Cc2cn(C/C=C\CN3C(=O)c4ccccc4C3=O)c(=O)[nH]c2=O)cc1 | 40 | 23 | 85 | 56 | > 100 | 17 | > 10 | – | 31 | > 10 | 43 | – | – | –
O=C1c2ccccc2C(=O)N1C/C=C\Cn1cc(C#CCCc2ccccc2)c(=O)[nH]c1=O | > 100 | 168 | > 100 | > 100 | > 100 | > 100 | 35 | – | 146 | ≥ 50 | > 100 | – | – | –
CCCCCC#Cc1cn(C/C=C/CN2C(=O)c3ccccc3C2=O)c(=O)[nH]c1=O | 9 | > 500 | 91 | 60 | 58 | 40 | > 50 | > 500 | > 500 | > 50 | 44 | – | – | –
CCCCCCCCC#Cc1cn(C/C=C/CN2C(=O)c3ccccc3C2=O)c(=O)[nH]c1=O | 43 | > 250 | > 100 | > 100 | 87 | 53 | > 50 | > 250 | > 250 | > 50 | 66 | – | – | –
O=C1c2ccccc2C(=O)N1C/C=C/Cn1cc(C#CCCc2ccccc2)c(=O)[nH]c1=O | 7.3 | 38 | 29 | 27 | 11 | 31 | ≥ 10 | 44 | 39 | ≥ 10 | 13 | – | – | –
CCCCc1ccc(C#Cc2cn(C/C=C/CN3C(=O)c4ccccc4C3=O)c(=O)[nH]c2=O)cc1 | 9.1 | 31 | 94 | 79 | > 100 | 40 | > 10 | 42 | 29 | > 10 | 44 | – | – | –
CCCCC#Cc1cn(C/C=C/CN2C(=O)c3ccccc3C2=O)c(=O)[nH]c1=O | 7.9 | 192 | 89 | 77 | > 100 | 35 | ≥ 50 | 236 | 171 | ≥ 50 | 8.8 | – | – | –
Cc1ccc(C#Cc2cn(C/C=C\CN3C(=O)c4ccccc4C3=O)c(=O)[nH]c2=O)cc1 | 68 | 238 | > 100 | > 100 | > 100 | > 100 | > 250 | – | 266 | > 250 | > 100 | 20 | – | –
O=C1c2ccccc2C(=O)N1C/C=C\Cn1cc(C#Cc2ccc(Br)cc2)c(=O)[nH]c1=O | – | 80 | – | > 100 | > 100 | 47 | 10 | 448 | 89 | > 50 | > 100 | – | – | –
CCCCCc1ccc(C#Cc2cn(C/C=C\CN3C(=O)c4ccccc4C3=O)c(=O)[nH]c2=O)cc1 | 18 | 102 | > 100 | > 100 | > 100 | > 100 | > 2 | 28 | 30 | > 2 | > 100 | – | 8.7 | –
CCCCCCCCC#Cc1cn(C/C=C\CN2C(=O)c3ccccc3C2=O)c(=O)[nH]c1=O | – | 39 | 59 | 68 | 67 | 49 | > 50 | 45 | 36 | > 50 | 64 | 2.5 | – | –
CCCCCCC#Cc1cn(C/C=C/CN2C(=O)c3ccccc3C2=O)c(=O)[nH]c1=O | 14 | 28 | – | 30 | 32 | 40 | ≥ 10 | 43 | 35 | ≥ 10 | 24 | – | – | –
CCCCCc1ccc(C#Cc2cn(C/C=C/CN3C(=O)c4ccccc4C3=O)c(=O)[nH]c2=O)cc1 | 4.3 | 23 | 27 | 26 | 30 | 25 | 14 | 39 | 17 | 3.1 | 5.6 | – | – | 12
O=c1[nH]cc(F)c(=O)[nH]1 [FLUOROURACIL] | 9.2 | – | – | 6.5 | 8.7 | 10 | – | 0.69 | 20 | – | – | – | – | –
